For series [1], the species on record is Homo sapiens. Kind of series: Effective dose required to inhibit 50% of HIV-1 Ba-L-infected MDM''s at 0.001 uM. In kind it is functional.
Series [2] can be described thus: Percent increase in intracellular GSH level at 10 uM in 24 hr treated human macrophage-derived monocytes (MDMs). It is filed as functional. Put shortly:
(§1)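 Human MDMs from healthy-donor PBMCs (Ficoll-Hypaque gradient; monocytes split from PBLs by countercurrent centrifugal elutriation; 7 days differentiation). Cultured in DMEM Glutamax with 10% heat-inactivated FCS plus penicillin/streptomycin/neomycin. Treated 24 h, then lysed; GSH measured by Griffith's method and normalised to protein (Bradford). Run in triplicate across five independent experiments (n=15).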

The species named for series [3] is Homo sapiens. Kind of series: Effective dose required to inhibit 90% of HIV-1 Ba-L-infected MDM''s at 0.01 uM. In kind it is functional.
The nature of series [4]: Percent increase in intracellular GSH level at 100 uM in 24 hr treated human macrophage-derived monocytes (MDMs). It is filed as functional. The essentials: as §1
Series [5] can be described thus: Tested for cytotoxic concentration in human macrophage-derived monocytes (MDMs) at 24 hr treatment. It is filed as cell-based. Put shortly: (§2)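 Human MDMs from donor PBMCs (elutriated monocytes, 7 days differentiation) exposed to the compound for 24 h or 12 days. Cytotoxicity read by neutral-red uptake; CC50 taken as the mean of three independent experiments, each in triplicate.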

The species entered for series [6] is Homo sapiens. Kind of series: Effective dose required to inhibit 50% of HIV-1 Ba-L-infected MDM''s at 0.01 uM. It is filed as functional.
Series [7] in a line: Tested for cytotoxic concentration in human macrophage-derived monocytes (MDMs) after 12 days. In kind it is cell-based. The essentials: as §2
For series [8], the species on record is Homo sapiens. Kind of series: Effective dose required to inhibit 90% of HIV-1 Ba-L-infected MDM''s at 0.001 uM. It is filed as functional.
The species entered for series [9] is Homo sapiens. The series can be described thus: Effective dose required to inhibit 70% of HIV-1 Ba-L-infected MDM''s at 0.001 uM. It is filed as functional.
Series [10] can be described thus: Percent increase in intracellular GSH level at 250 uM in 24 hr treated human macrophage-derived monocytes (MDMs). It is filed as functional. The essentials: as §1
A short description of series [11]: Percent increase in intracellular GSH level at 1000 uM in 24 hr treated human macrophage-derived monocytes (MDMs). In kind it is functional. The essentials:
as §1

Another series has as its system Mus musculus. Kind of series: Tested for intraperitoneal lethal dose in OF1 mice after 30 days. It is filed as functional. To be noted: ip, 720 h. Put shortly: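 Mice (OF1) dosed intraperitoneally and followed for 30 days. LD50 derived by Probit analysis, with the dose range set in a preliminary study.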
The nature of series [12]: Effect on intracellular GSH content at 250 uM in human macrophage-derived monocytes (MDMs). It is filed as functional. Put shortly: as §1
The species named for series [13] is Homo sapiens. Kind of series: Effective dose required to inhibit 70% of HIV-1 Ba-L-infected MDM''s at 0.01 uM. In kind it is functional.

One may read the CC50 as the concentration at which the toxic effect on the cells reaches its halfway point. Lower therefore signals greater toxicity to the cells. The term LD50 denotes the dose at which mortality reaches 50%. The low end stands for a more toxic substance, the high end for a less toxic substance. For `CC(=O)N[C@@H](CS)C(=O)NCCSC(C)=O`, the ED50 in the series filed under Homo sapiens [1] worked out at 3 µM; in the series filed under Homo sapiens [6] it was 50 µM. The GSH worked out at 0% in series [2]; 75% in series [4]; 165% in series [10]; 140% in [11]; 480% in [12]. Further, the ED90 in the series listed under Homo sapiens [3] worked out at 190 µM; in the series filed under Homo sapiens [8] it was 75 µM. This compound gave a CC50 at 24 h in series [5] of over 5000 µM. Half-maximal cytotoxicity in [7] (CC50 at 288 h) was put at 635 µM. The ED70 in the series listed under Homo sapiens [9] turned out to be 15 µM; in the series filed under Homo sapiens [13], 90 µM. In addition, the median lethal dose (LD50) with Mus musculus was determined as 700 mg/kg.

As to `NCCS` [CYSTEAMINE], in series [12], the GSH was 200%.

`CC(=O)N[C@@H](CS)C(=O)O.NCCS`: the GSH in [12] is 190%.

Compound `CC(=O)N[C@@H](CS)C(=O)O` [ACETYLCYSTEINE] showed a GSH in series [12] of 200%.

The values above are taken from ChEMBL document CHEMBL1134258, “NAC/MEA conjugate: a new potent antioxidant which increases the GSH level in various cell lines” (Bioorg Med Chem Lett, 2001).
